Test [1] has as its system Pseudomonas aeruginosa. Briefly: Antimicrobial activity against Pseudomonas aeruginosa ATCC 27853 by broth microdilution method. The test is classed as functional. Summed up:
(§1)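 CLSI broth microdilution in Mueller-Hinton broth with an inoculum of 5 × 10^5 CFU/ml, incubated 18 h at 37°C in air. Plates were shaken throughout when the peptide was tested. The MIC was the lowest concentration inhibiting visible growth. Run in triplicate.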
(In general: Broth dilution looks for growth in wells or tubes with falling amounts of substance.)

Test [2] has as its system Pseudomonas aeruginosa. Description: Antimicrobial activity against Pseudomonas aeruginosa clinical isolates by broth microdilution method. The test is classed as functional. Summed up: as §1
Test [3] has as its system Pseudomonas aeruginosa. Briefly: Effect on Pseudomonas aeruginosa ATCC 27853 induced sepsis in BALB/c mouse assessed as mortality at 1 mg/kg, iv for 72 hrs. The test is classed as functional. Summed up:
(§2)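 Male BALB/c mice, 25–30 g, housed singly, anesthetized with ketamine 30 mg/kg im. Log-phase bacteria (grown in brain heart infusion broth, resuspended in saline) given iv via tail vein, 2.0 × 10^7 CFU. Drug at 1 or 20 mg/kg iv immediately post-challenge; saline controls. 20 mice/group; lethality over 72 h, compared by Fisher's exact test.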

The subject of test [4] is Pseudomonas aeruginosa. Briefly: Effect on Pseudomonas aeruginosa clinical isolate induced sepsis in BALB/c mouse assessed as mortality at 1 mg/kg, iv for 72 hrs. The test is classed as functional. Summed up:
as §2

In test [5] the test system is Pseudomonas aeruginosa. Description: Antibacterial activity against Pseudomonas aeruginosa ATCC 27853 infected in BALB/c mouse blood at 1 mg/kg, iv after 24 hrs. The test is classed as functional. Summed up:
(§3)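 Male BALB/c mice (25–30 g) were anesthetized with ketamine 30 mg/kg i.m. They were challenged via the tail vein with 2.0 × 10^7 CFU log-phase bacteria in saline. Drug or saline was given i.v. immediately after challenge, 20 mice per group. Tail-vein blood was taken at 24 h, serially diluted and plated on blood agar for 48 h at 35°C, and CFU were counted. Detection limit was 10 CFU/ml.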

Test [6] deals with Pseudomonas aeruginosa. Briefly: Antibacterial activity against Pseudomonas aeruginosa clinical isolates infected in BALB/c mouse blood at 1 mg/kg, iv after 24 hrs. The test is classed as functional. Summed up: as §3
The subject of test [7] is Pseudomonas aeruginosa. Description: Reduction of Pseudomonas aeruginosa ATCC 27853 infection induced IL6 levels in BALB/c mouse plasma after 24 hrs by ELISA. The test is classed as functional, organism-based. Summed up:
(§4)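 Male BALB/c mice were infected i.v. with 2.0 × 10^7 CFU and treated i.v. immediately afterwards. Tail-vein plasma was sampled at 0, 6, 12, 24 and 48 h. IL-6 and TNF-α were measured by ELISA in duplicate, with sensitivity limits of 12 pg/ml and 0.05 ng/ml respectively.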

Test [8] deals with Pseudomonas aeruginosa. Briefly: Reduction of Pseudomonas aeruginosa ATCC 27853 infection induced endotoxin levels in BALB/c mouse plasma after 24 hrs by ELISA. The test is classed as functional, organism-based. (ELISA stands for enzyme-linked immunosorbent assay.)
The test system of test [9] is Pseudomonas aeruginosa. Description: Reduction of Pseudomonas aeruginosa ATCC 27853 infection induced TNFalpha levels in BALB/c mouse plasma after 24 hrs by ELISA. The test is classed as functional, organism-based. Summed up: as §4
Test [10] has as its system Pseudomonas aeruginosa. Description: Reduction of Pseudomonas aeruginosa clinical isolate infection induced endotoxin levels in BALB/c mouse plasma after 24 hrs by ELISA. The test is classed as functional, organism-based.
Test [11] concerns Pseudomonas aeruginosa. Briefly: Reduction of Pseudomonas aeruginosa clinical isolate infection induced TNFalpha levels in BALB/c mouse plasma after 24 hrs by ELISA. The test is classed as functional, organism-based. Summed up: as §4
Test [12] has as its system Pseudomonas aeruginosa. Briefly: Reduction of Pseudomonas aeruginosa clinical isolate infection induced IL6 levels in BALB/c mouse plasma after 24 hrs by ELISA. The test is classed as functional, organism-based. Summed up: as §4
Test [13] has as its system Pseudomonas aeruginosa. Description: Effect on Pseudomonas aeruginosa ATCC 27853 induced sepsis in BALB/c mouse assessed as mortality at 20 mg/kg, iv for 72 hrs. The test is classed as functional. Summed up:
as §2

The test system of test [14] is Pseudomonas aeruginosa. Briefly: Effect on Pseudomonas aeruginosa clinical isolate induced sepsis in BALB/c mouse assessed as mortality at 20 mg/kg, iv for 72 hrs. The test is classed as functional. Summed up: as §2
In test [15] the test system is Pseudomonas aeruginosa. Briefly: Antibacterial activity against Pseudomonas aeruginosa ATCC 27853 infected in BALB/c mouse blood at 20 mg/kg, iv after 24 hrs. The test is classed as functional. Summed up:
as §3

The test system of test [16] is Pseudomonas aeruginosa. Description: Antibacterial activity against Pseudomonas aeruginosa clinical isolates infected in BALB/c mouse blood at 20 mg/kg, iv after 24 hrs. The test is classed as functional. Summed up:
as §3

≈ marks a conversion by molar mass, not a printed value. Calls of active or inactive are those of the source.

Broadly, the MIC is the smallest concentration in the dilution series that meets the test's criterion for growth inhibition. With COLISTIN, the MIC in [1] came out at 4 µg/mL; in test [2], 8 µg/mL. Besides, the Activity in [3] is 40%; in [4], 30%. Further, the CFU in [5] was 6 10^4/ml; in test [6], 1.4 10^4/ml. In addition, the result in test [7], in test [8], in [9], in test [10], in test [11] and in test [12] was Active.
With `CC[C@H](C)[C@H](NC(=O)CNC(=O)[C@H](CCCNC(=N)N)NC(=O)[C@H](Cc1ccc(O)cc1)NC(=O)[C@H](CS)NC(=O)[C@@H](NC(=O)[C@H](CCCNC(=N)N)NC(=O)[C@H](Cc1ccccc1)NC(=O)[C@H](CS)NC(=O)[C@H](Cc1c[nH]c2ccccc12)NC(=O)[C@@H](N)CCCCN)C(C)C)C(=O)N[C@@H](CS)C(=O)N[C@@H](Cc1ccc(O)cc1)C(=O)N[C@@H](CCCNC(=N)N)C(=O)N[C@@H](CCCCN)C(=O)N[C@@H](CS)C(=O)NC(CCCNC(=N)N)C(N)=O` (single isomer, unassigned) [TACHYPLESIN III], the result in test [7], in [8], in test [9], in test [10], in test [11] and in test [12] was Active.
As to `C[C@@H](O)[C@H]1C(=O)N2C(C(=O)O)=C(SCCNC=N)C[C@H]12` [IMIPENEM ANHYDROUS], the MIC amounted to 0.5 µg/mL (≈ 1.67 µM) in test [1] and 32 µg/mL (≈ 107 µM) in test [2]. Besides, the Activity is 30% in test [13] and 80% in [14]. Moreover, the CFU is 2.8 10^3/ml in [15] and 8.7 10^6/ml in [16].

The values are drawn from ChEMBL document CHEMBL1143842, “Efficacy of tachyplesin III, colistin, and imipenem against a multiresistant Pseudomonas aeruginosa strain” (Antimicrob Agents Chemother, 2007).
